# Laboratory results taken from article PMC8193639 (Journal of the American Chemical Society, 2021).
# Columns and labels:
# 14-3-3/ERα complex = target: T1, 14-3-3/ERα complex (Homo sapiens, UniProt P61981); assay: Selectivity panel, FA protein titration; type: binding; conditions: 100 μM compound; C-terminal phosphorylation motif
# T1 sequence (P61981 1-247): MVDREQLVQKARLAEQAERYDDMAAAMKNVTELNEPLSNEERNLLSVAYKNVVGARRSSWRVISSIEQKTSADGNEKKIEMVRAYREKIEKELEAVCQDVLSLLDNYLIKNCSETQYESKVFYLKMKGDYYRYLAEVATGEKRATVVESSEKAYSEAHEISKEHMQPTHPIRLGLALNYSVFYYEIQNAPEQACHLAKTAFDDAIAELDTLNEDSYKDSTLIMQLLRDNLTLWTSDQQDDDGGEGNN
# Pin1_72/14-3-3γ complex [1] = target: T2, Pin1_72/14-3-3γ complex (Homo sapiens, UniProt P61981); assay: biochemical
# AS160/14-3-3γ complex = assay: Selectivity panel, FA protein titration; type: binding; conditions: 100 μM fragment; Phe +1
# Pin1_72/14-3-3γ complex [2] = target: T2, Pin1_72/14-3-3γ complex; assay: FA protein titration of 14-3-3γ in presence of 100 μM compound; type: binding
# Abl1pT735/14-3-3γ = assay: Selectivity panel, FA protein titration; type: binding; conditions: 100 μM fragment; Leu +1
# TBC1D237/14-3-3γ = target: T3, TBC1D237/14-3-3γ (Homo sapiens, UniProt P61981); assay: Selectivity panel, FA protein titration; type: binding; conditions: 100 μM fragment; Gln +1
# T3 sequence (P61981 1-247): T1 sequence (P61981 1-247)
# p65pS45/14-3-3γ = assay: Selectivity panel, FA protein titration; type: binding; conditions: 100 μM fragment; Ile +1
# C-Raf/14-3-3γ = target: T4, C-Raf/14-3-3γ (Homo sapiens, UniProt P61981); assay: Selectivity panel, FA protein titration; type: binding; conditions: 100 μM fragment; Thr +1
# T4 sequence (P61981 1-247): T1 sequence (P61981 1-247)
# Mypt1_472/14-3-3γ = target: T5, Mypt1_472/14-3-3γ (Homo sapiens, UniProt P61981); assay: Selectivity panel, FA protein titration; type: binding; conditions: 100 μM fragment; Ser +1
# T5 sequence (P61981 1-247): T1 sequence (P61981 1-247)
# ERRγ_179/14-3-3γ = target: T6, ERRγ_179/14-3-3γ (Homo sapiens, UniProt P61981); assay: Selectivity panel, FA protein titration; type: binding; conditions: 100 μM fragment; Cys +1
# T6 sequence (P61981 1-247): T1 sequence (P61981 1-247)
# B-Raf_729/14-3-3γ = target: T7, B-Raf_729/14-3-3γ (Homo sapiens, UniProt P61981); assay: Selectivity panel, FA protein titration; type: binding; conditions: 100 μM fragment; Glu +1
# T7 sequence (P61981 1-247): T1 sequence (P61981 1-247)
# 14-3-3γ = target: T8, 14-3-3γ (Homo sapiens, UniProt P61981); assay: Thermal shift assay, 14-3-3γ alone; type: binding; conditions: compound added to 14-3-3γ alone
# T8 sequence (P61981 1-247): T1 sequence (P61981 1-247)
# Procedure, shortened: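 Thermal shift assay as an orthogonal check of complex stabilization. Read-out is the 14-3-3γ melting temperature with test compound present. Protein is either alone or with acetylated Pin1 peptide added at 5 or 50 equiv.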
# 14-3-3/Pin1_72 complex = 14-3-3/Pin1_72 complex (Homo sapiens, UniProt P61981); assay: Cooperativity analysis, 2D FA protein titrations; type: binding
# CFTRpS753/14-3-3γ = assay: Selectivity panel, FA protein titration; type: binding; conditions: 100 μM fragment; Val +1
SF / complex stabilization (14-3-3/ERα complex),EC50 (Pin1_72/14-3-3γ complex [1]) [µM],Kd (Pin1_72/14-3-3γ complex [2]) [nM],"SF (stabilization factor) (Pin1_72/14-3-3γ complex [2]; KD,DMSO/KD,compound, internal DMSO control, 100 μM fragment) [fold]",SF / complex stabilization (TBC1D237/14-3-3γ),SF / complex stabilization (C-Raf/14-3-3γ),SF / complex stabilization (Mypt1_472/14-3-3γ),SF / complex stabilization (ERRγ_179/14-3-3γ),SF / complex stabilization (B-Raf_729/14-3-3γ),effect on 14-3-3 melting temperature (14-3-3γ),concentration necessary to induce a 2-fold increase in PPI stabilization (14-3-3/Pin1_72 complex) [µM],Compound,SF / complex stabilization (AS160/14-3-3γ complex) [fold],SF / complex stabilization (Abl1pT735/14-3-3γ),SF / complex stabilization (p65pS45/14-3-3γ),SF / complex stabilization (CFTRpS753/14-3-3γ)
–,> 1000,–,–,–,–,–,–,–,–,–,Cc1cn(-c2ccc(C=O)cc2)cn1 [fragment 4],–,–,–,–
not responsive to fragment stabilization,101 ± 6,2160 ± 123,10.8,–,–,–,–,–,–,–,O=Cc1ccc(-n2ccnc2-c2ccccc2)cc1Br [fragment 13],1.2 to 2.7,–,–,–
not responsive to fragment stabilization,118 ± 7,–,–,no significant stabilization,abolishes any stabilizing effect,no significant stabilization,no significant stabilization,no significant stabilization,no significant effect,–,O=Cc1ccc(-n2ccnc2-c2cc(Br)ccc2F)cc1Br [fragment 27],1.2 to 2.7,no significant complex stabilization,no significant complex stabilization,–
not responsive to fragment stabilization,79 ± 3,–,–,no significant stabilization,abolishes any stabilizing effect,no significant stabilization,no significant stabilization,no significant stabilization,no significant effect,1,O=Cc1ccc(-n2ccnc2-c2ccc(F)cc2F)cc1Br [fragment 28],1.2 to 2.7,some stabilizing activity,some stabilizing activity,some stabilizing activity

Compound,SF / complex stabilization (14-3-3/ERα complex),EC50 (Pin1_72/14-3-3γ complex [1]) [µM],Kd (Pin1_72/14-3-3γ complex [2]) [nM],"SF (stabilization factor) (Pin1_72/14-3-3γ complex [2]; KD,DMSO/KD,compound, internal DMSO control, 100 μM fragment) [fold]",SF / complex stabilization (TBC1D237/14-3-3γ),SF / complex stabilization (C-Raf/14-3-3γ),SF / complex stabilization (Mypt1_472/14-3-3γ),SF / complex stabilization (ERRγ_179/14-3-3γ),SF / complex stabilization (B-Raf_729/14-3-3γ),effect on 14-3-3 melting temperature (14-3-3γ),concentration necessary to induce a 2-fold increase in PPI stabilization (14-3-3/Pin1_72 complex) [µM],SF / complex stabilization (AS160/14-3-3γ complex) [fold],SF / complex stabilization (Abl1pT735/14-3-3γ),SF / complex stabilization (p65pS45/14-3-3γ),SF / complex stabilization (CFTRpS753/14-3-3γ)
"C=CC(C)(C)OC[C@H]1O[C@H](O[C@@H]2C3=C([C@H](C)COC(C)=O)C[C@H](O)[C@]3(C)/C=C3/[C@@H](COC)CC[C@H]3[C@@H](C)[C@H]2O)[C@H](O)[C@@H](OC(C)=O)[C@@H]1O [FCA, fusicoccin A, reference compound]",160 fold,–,–,–,–,–,–,–,–,–,–,–,–,–,–
